One block for each compound: values may come before it. Bridge positions count the residues as written; N and C are the ends. Ends that are not written are not given here.
Assays:
interscapular BAT = assay: FDG PET/CT imaging of BAT metabolic activity; type: in vivo, mouse; settings: versus cold-acclimated mice
BAT = assay: NIR fluorescence imaging; type: in vivo, mouse; settings: 100 nmol iv, 1 hr, IRDye800 conjugate
Summary of the method: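 Subjects were 6-week-old C57BL/6 males, n=3 per group, with experiments done twice. Mice were pre-housed at 6 °C or RT, with propranolol where indicated. IRDye800-conjugated test peptide or a control WAT-homing peptide was given i.v. and circulated 1 h. Interscapular BAT and i.p. WAT were resected and imaged by NIR fluorescence with 785 nm laser excitation. Data are mean ± s.e.m.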

reduction in FDG uptake by BAT as a result of warm-acclimation (interscapular BAT): 1.7 fold
Compound: OC[C@H]1O[C@@H](O)[C@H]([18F])[C@@H](O)[C@@H]1O [FDG, fluorine-18 deoxyglucose]

Compound: CC(C)NCC(O)COc1cccc2ccccc12 (stereo not drawn) [propranolol]
reduction in FDG uptake by BAT, warm-acclimation combined with propranolol treatment (interscapular BAT; propranolol ip 5 mg/kg): 4.1 fold

Compound: CKGGRAKDC (disulfide 1-9 (inferred))
accumulation in WAT and BAT (resected tissues) (BAT): accumulation in WAT, but not in BAT

Source: article PMC3806199 (Nature communications, 2013)
